A short description of test [1]: inhibition of K1F phage lysis of E. coli UTI89, confirmation, bacterial capsule biogenesis inhibitors, C7 control, OD600 (AID 504358). Particulars: E. coli UTI89 K1F phage lysis inhibition, OD600; for SI: measured here: selectivity index CC50/IC50, stronger effect = higher value. The essentials: (§1)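 Assay system – E. coli UTI89 K1 cells with K1F phage · Times – 1.25 h compound, then 3 h phage, 37 °C · Signal – absorbance at 600 nm, before infection and 3 h after · Read-out basis – phage lysis inferred from OD600 3 h after phage infection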

Test [2] deals with E. coli UTI89 K1F phage lysis inhibition, OD600. Described as above. Particulars: for CC50: measured here: cytotoxicity. A digest of the protocol:
as §1

Each structure is given as a SMILES string. Calls of active or inactive are those of the source.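 Rule for the calls: active = compounds blocking phage killing of the bacteria by at least 50% at some tested dose; inactive = the rest.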

From PubChem BioAssay AID504358 (Southern Research Specialized Biocontainment Screening …, 2011) come the findings set out here.

What is called CC50 is the concentration at which the toxic effect on the cells reaches its halfway point. As for `Cc1ccc(C2c3c(oc4cc(C)c(C)cc4c3=O)C(=O)N2CCCN2CCOCC2)cc1` (stereo unspecified), the outcome in test [1] was inactive. Besides, in test [2], the CC50 is 44.4 µM.

By IC50 is commonly meant the point on the concentration scale where inhibition reaches its midpoint. Molecule `O=C(NCc1cc([N+](=O)[O-])ccc1O)c1cccnc1Sc1ccccc1Cl` gave an SI in test [1] of more than 3.8. In addition, in test [2], the half-inhibitory concentration (IC50) is 26.1 µM and the cytotoxic concentration (CC50) was more than 100 µM.

In the case of `O=C(O)c1cc(-c2c[nH]c3ccccc23)nc2cc3ccccc3cc12`, the result in test [1] was inactive.

`CC1(C(=O)O)CCC(C(=O)Nc2ccc3ccccc3c2)C1(C)C` (stereo unspecified) yielded an SI in test [1] of more than 1.4. For the same molecule, in test [2], the IC50 was 69.8 µM and the CC50 was more than 100 µM.

Take `O=C(NCc1cc([N+](=O)[O-])ccc1O)c1cccnc1Sc1ccccc1`: in test [2], the CC50 is more than 100 µM.

As to `O=C(ONc1ccc(N=NC(=O)c2ccccc2O)cc1)c1ccccc1`, the SI in test [1] was determined as 13.7. Moreover, in test [2], the IC50 was 3.3 µM and the half-maximal cytotoxic concentration (CC50) came to 45.1 µM.

Take `Cc1cc(C)c2c(=O)c(-c3cc(C(=O)O)c4cc5ccccc5cc4n3)coc2c1`: the outcome in test [1] was inactive.

Take `O=C(Nc1ccncc1)c1ccc2ncsc2c1`: in test [1], the SI is more than 33. Besides, in test [2], the half-inhibitory concentration (IC50) is 3 µM and the half-maximal cytotoxic concentration (CC50) is more than 100 µM.

In test [1], `CC1=NN2C(=N)/C(=C\c3ccc(SCc4ccco4)o3)C(=O)N=C2S1` gave an SI of 4.4. Further, in test [2], the half-maximal inhibitory concentration (IC50) is 22.6 µM and the CC50 was more than 100 µM.

With `O=C(O)c1cc(-c2cccc(Cl)c2)nc2cc3ccccc3cc12`, in test [1], the result was inactive.

For `CCOc1ccc(-c2cc(NC(=O)c3c(F)cccc3F)c(C(=O)O)s2)cc1`, the SI in test [1] was found to be 10.8. For the same molecule, in test [2], the IC50 was 6.2 µM and the 50% cytotoxic concentration (CC50) was found to be 66.7 µM.

`COc1ccc(OC)c(-c2cc(C(=O)O)c3cc4ccccc4cc3n2)c1`: the outcome in test [1] was inactive.

With `COc1ccc2nc(NC(=O)c3ccc(Br)s3)sc2c1`, the SI in test [1] was more than 9.4. In test [2], the IC50 was 10.6 µM and the cytotoxic concentration (CC50) was more than 100 µM.

In test [2], `O=C(COc1ccc(Cl)cc1Cl)Nc1ccc(C(=O)Nc2ccccc2C(=O)O)cc1` gave a CC50 of 45.3 µM.

Regarding `C=CCOc1ccc(C2c3c(oc4ccccc4c3=O)C(=O)N2CCCN2CCOCC2)cc1` (stereo unspecified), in test [1], the result was inactive. Further, the 50% cytotoxic concentration (CC50) in test [2] was more than 100 µM.
